In article PMC11523056 (RSC Advances, 2024):
Ends that are not written are not given here. Peptide text beside a SMILES is read from it.

Columns and labels:
murine primary neurons = format: cell-based, mouse; details: all concentrations tested (1, 5 & 10 μM), 60 min, 37 °C, live-cell confocal microscopy
In short: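 Mature murine primary neurons were incubated for 60 min in neurobasal medium with TAMRA-labelled peptide at 1, 5 or 10 μM, washed, and imaged live by confocal microscopy in an incubation chamber. The read-out was average fluorescence intensity per cell. Neurons showing homogeneous cytoplasmic plus nucleolar fluorescence were scored as transduced. Data are mean ± standard deviation, with equal n per group.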

[1] = system: acute ischaemic stroke patients; details: ESCAPE-NA1, acute ischaemic stroke; cited from earlier work
[2] = particularly upon co-treatment with Alteplase; cited from earlier work

| Compound | uptake by mean fluorescence intensity per cell (comparison in words) (murine primary neurons) | safety in clinical trial [1] | degradation in human plasma (in words) [2] |
| --- | --- | --- | --- |
| CC[C@H](C)[C@H](NC(=O)[C@H](CO)NC(=O)[C@H](CO)NC(=O)[C@H](CC(C)C)NC(=O)[C@H](CCCCN)NC(=O)c1ccc2c(c1)C(=O)OC21c2ccc(N(C)C)cc2Oc2cc(N(C)C)ccc21)C(=O)N[C@@H](CCC(=O)O)C(=O)N[C@@H](CO)C(=O)N[C@@H](CC(=O)O)C(=O)N[C@H](C(=O)O)C(C)C [TAMRA-NR2B9c] (HELM PEPTIDE1{[CN(C)c1ccc2c(c1)Oc1cc(N(C)C)ccc1C21OC(=O)c2cc(C(=O)[*:2])ccc21].K.L.S.S.I.E.S.D.V}$$$$V2.0) | much lower than for any other peptide construct tested |  |  |
| YGRKKRRQRRR [TAMRA-Tat] | dose response is minimal |  |  |
| YGRKKRRQRRRKLSSIESDV [Tat-NR2B9c, nerinetide] |  | good safety profile | rapid degradation |
